Bioassay records deposited in PubChem by several laboratories.
Redox H2O2 prof = compounds producing H2O2 with reducing agent – biochemical, NIH compound library profiling, artefact control for MLSCN library redox annotation, primary screen | 200,000 tested, 0.03% active | activation, % at 10 µM | DTT-dependent redox cycling H2O2, phenol red/HRP absorbance; 100% = 100 µM peroxide control, 0% = buffer;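 active = activation of at least 50% relative to the plate's high and low controls in the primary single-dose screen; inactive = activation below 50%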;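 also: compound incubated with DTT at 0.8 mM final as the reducing agent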
KCC2 mod = KCC2 (human) Cl- transport modulation; 190,000 tested, 2.2% active; B-score of Tl+ flux slope (higher = more flux/activation; lower = inhibition) at 10 µM; KCC2 cells, thallium flux FluoZin-2 fluorescence;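 active = thallium flux slope and its plate-corrected score both differing from the plate sample mean at a set confidence after two filtering rounds, in either direction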;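 also: slope of fluorescence scaled to starting intensity during 10 to 20 s after thallium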
Autophagy HCS = alters autophagy in cells; AID 463193; 190,000 tested, 0.98% active; MEF GFP-LC3 puncta imaging; test concentration mostly 10 µM; calls only at 10 µM (by protocol);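 active = percentage of spot-positive cells more than 3 SD above its plate mean, without a fluorescence outlier flag or 80% toxicity; inconclusive = no clear call, values can overlap the other calls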;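 also: spot-positive cell cutoff set from DMSO-treated cells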
ROMK mod = modulates human ROMK potassium channel activity | Tet-inducible ROMK, thallium flux fluorescence; actives lie on both sides | B-score at 10 µM | 130,000 tested, 2% active | AID 1918;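 active = signal ratio slope over the read window, or its plate-corrected B-score, at least 3 SD from the plate mean, either direction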;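 also: B-score of the F/F0 ratio slope over 7 to 12 s after thallium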
Target sequence (P48048 whole entry, looked up): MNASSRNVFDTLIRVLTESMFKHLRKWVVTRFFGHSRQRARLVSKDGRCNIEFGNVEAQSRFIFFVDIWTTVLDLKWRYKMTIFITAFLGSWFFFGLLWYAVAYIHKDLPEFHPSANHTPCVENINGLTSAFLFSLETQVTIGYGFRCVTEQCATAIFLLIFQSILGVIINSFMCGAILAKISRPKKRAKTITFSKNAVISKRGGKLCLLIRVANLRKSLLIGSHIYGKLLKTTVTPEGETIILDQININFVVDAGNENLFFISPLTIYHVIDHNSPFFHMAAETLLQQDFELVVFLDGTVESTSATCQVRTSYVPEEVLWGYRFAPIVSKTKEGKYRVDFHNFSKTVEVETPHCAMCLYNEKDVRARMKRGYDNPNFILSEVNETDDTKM
Dynein transport = dynein cargo transport inhibition. 3617.4 mouse cells, GR-EGFP nuclear translocation imaging; test concentration mostly 20 µM; stimulated with dexamethasone, 1 µM; stronger effect = lower value. z-score, hits read low. 220,000 tested, 0.47% active;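 active = plate z-score of nuclear minus cytoplasmic receptor signal below a set negative limit, without overly bright fluorescence or cell loss, cut at about -3.5 in these data, passing the limit was not always enough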;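 also: z-score of nuclear minus cytoplasmic ring GR-EGFP intensity difference per well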
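Buffer or medium – tet-free medium with charcoal-stripped serum · Signal – automated 10x imaging of fixed Hoechst-stained cells · Also added – dexamethasone agonist, 1.0 µM final, for 30 min · Incubation – induction 48 h, compound 1 h, agonist 30 min · Read-out – GR-EGFP nuclear translocation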
KCC2 sec1 = confirmation of human KCC2 transport modulators | HEK293-KCC2, thallium flux, FluoZin2 fluorescence; stronger effect = higher value | 3,700 tested, 15% active | AID 1713 | shares compounds with KCC2 mod | normalised thallium flux (F/F0 slope) at 10 µM;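 active = thallium flux slope above the same plate's solvent-only control mean plus 3 SD; inconclusive = the two replicate wells disagree; inactive = no significant difference from solvent-only control wells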
KCC2 bumet counter = thallium flux despite bumetanide block in KCC2 cells, secondary assay 3. shares compounds with KCC2 mod. HEK293-KCC2 + bumetanide/ouabain, thallium flux FluoZin2; stronger effect = higher value. normalized thallium flux at 10 µM. 3,700 tested, 49% active;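 active = thallium entry rate above the same plate's blocked-transporter control wells by more than 3 SD; inconclusive = the two repeat wells disagree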;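 also: raw slope of fluorescence over initial fluorescence between 10 and 20 s after thallium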
KCC2 secondary2 = confirmation of human KCC2 transport modulators; shares compounds with KCC2 mod; HEK293-KCC2, thallium flux FluoZin2 fluorescence; actives lie on both sides; F/F0 rise rate, 10–20 s post-thallium; normalized thallium flux at 10 µM; 3,700 tested, 23% active; AID 1715;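 active = thallium flux slope more than 3 SD above or below the plate's solvent-only control mean, mostly below; inconclusive = the two repeat wells disagreed; inactive = no significant shift from solvent-only controls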;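 also: raw slope with 0.1% DMSO as baseline and bumetanide as block control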
HEK293 Tl flux = parental HEK flux effect, counter-screen; shares compounds with KCC2 mod; HEK293 parental cells, thallium flux FluoZin2, ouabain; baseline-ratio fluorescence slope, 10–20 s after thallium; thallium flux rate (normalised fluorescence) at 10 µM; 3,700 tested, 46% active;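 active = thallium flux rate significantly above the same plate's solvent-only control wells, beyond their mean plus 3 SD; inconclusive = the two replicate wells gave conflicting results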
KCC2 ouabain = KCC2 (human) modulation, ouabain retest. shares compounds with KCC2 mod. HEK293-KCC2, thallium flux FluoZin2 fluorescence; bidirectional: low = inhibitor, high = activator. raw Tl+ flux slope (below DMSO = inhibition, above = activation) at 10 µM. 3,700 tested, 48% active. AID 1717;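 active = thallium flux slope beyond 3 SD from same-plate DMSO control mean in most replicates, usually higher, sometimes lower; inconclusive = repeat tests gave conflicting results; inactive = no significant difference from controls in most replicates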;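 also: slope of initial-normalized fluorescence between seconds 10 and 20 after thallium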
HEK counter2 = parental HEK flux effect, counter-screen 2 | thallium flux slope at 10 µM | HEK293 parental, thallium flux FluoZin-2 fluorescence slope | AID 1718 | 3,700 tested, 33% active | shares compounds with KCC2 mod;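 active = thallium flux slope above the same plate's solvent-control mean plus 3 SD in both duplicate wells; inconclusive = duplicate wells that disagreed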;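 also: run without ouabain in cells lacking the KCC2 cotransporter; slope of fluorescence scaled to its starting value between 10 and 20 s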
The depositor's hits bear a star; i = inactive; ? = inconclusive; nt = no result given; + = active, no number. Hits are enriched below; roughly 4.1% of the tested compounds scored in any of these assays.

SMILES | Redox H2O2 prof | KCC2 mod | Autophagy HCS | ROMK mod | Dynein transport | KCC2 sec1 | KCC2 bumet counter | KCC2 secondary2 | HEK293 Tl flux | KCC2 ouabain | HEK counter2
COC(=O)c1[nH]c2ccc(Cl)cc2c1NC(=O)Oc1ccccc1 | -3 | 0.46 | i | nt | 0.69 | nt | nt | nt | nt | nt | nt
CCN(CC)S(=O)(=O)c1cccc(-c2nnc(SC(C)C(=O)NCCC3=CCCCC3)o2)c1 (stereo unspecified) | -1 | -2.4* | i | -2.2 | 0.54 | 0.0091 | 0.0047 | 0.034 | 0.0069 | 0.018 | 0.01
CC1CCN(C(=O)/C(=C/c2ccccc2Cl)c2ccccc2)CC1 | 2 | -1.3 | i | nt | -0.11 | nt | nt | nt | nt | nt | nt
COCc1ccc(C(=O)N2CCCC(CCC(=O)NCc3ccccc3F)C2)o1 (stereo unspecified) | -1 | nt | i | 0.58 | 2.6 | nt | nt | nt | nt | nt | nt
COc1ccc(-n2c3c(c(=O)[nH]c2=O)C(NC(C)=O)(C(F)(F)F)C(=O)N3)cc1 (stereo unspecified) | 0 | 1.2 | i | 0.071 | -0.21 | nt | nt | nt | nt | nt | nt
S=c1[nH]nc(CSCc2ccccc2Cl)n1C1CCCCC1 | 0 | 27* | i | -0.94 | 0.3 | 0.0057 | 0.031* | ? | 0.029* | 0.028* | 0.02*
COc1ccc(OC(=O)c2cnc3n(c2=O)CCS3)cc1 | nt | 0.81 | nt | nt | -0.094 | nt | nt | nt | nt | nt | nt
COc1ccc2nc(N3CCCCC3)c(/C=C3\SC(=S)NC3=O)cc2c1 | nt | 45* | nt | nt | -0.65 | 0.016* | 0.058* | 0.032 | 0.075* | 0.045* | 0.017*
N#C/C(=C/c1ccc(N2CCOCC2)o1)c1nc2ccccc2[nH]1 | 0 | i | ? | nt | -0.58 | nt | nt | nt | nt | nt | nt
COc1ccc(C(=O)Cn2c(Cl)nc3c2c(=O)n(C)c(=O)n3C)cc1 | nt | 0.71 | nt | nt | -0.2 | nt | nt | nt | nt | nt | nt
O=C1Cc2ccccc2C(=O)N1CCc1ccccc1 | -1 | nt | i | nt | -0.49 | 0.0067 | 0.0047 | 0.028 | 0.0074 | 0.018 | 0.011
O=C(CCC1CCCN(C(=O)C2(c3ccccc3)CC2)C1)N1CCN(c2ccccn2)CC1 (stereo unspecified) | 0 | -1.2 | i | nt | 0.72 | nt | nt | nt | nt | nt | nt
O=C(Cc1ccc([N+](=O)[O-])cc1)c1ccc(O)cc1O | nt | -1.7 | nt | nt | -0.051 | nt | nt | nt | nt | nt | nt
Cc1[nH]c2ccccc2c1CN1CCC(CO)(Cc2ccccc2)CC1 | -1 | 0.77 | i | -1.5 | -1.3 | nt | nt | nt | nt | nt | nt
CCOc1ccc(CN(C(=O)c2oc3ccccc3c2C)C2CCS(=O)(=O)C2)cc1 (stereo unspecified) | 2 | -0.26 | i | nt | -0.34 | 0.006 | 0.0043 | 0.03 | 0.007 | 0.017 | 0.011
O=C(O)CC/C(=C\c1ccccc1[N+](=O)[O-])c1nc2ccccc2s1 | -1 | -4.1* | i | -1.3 | -0.77 | 0.0092 | 0.0072 | ? | 0.0065 | 0.012* | 0.01
CC(C)n1cc(CN2CCCC(CO)(Cc3cccc(Cl)c3)C2)cn1 (stereo unspecified) | -1 | nt | i | -1.6 | 0.26 | nt | nt | nt | nt | nt | nt
O=[N+]([O-])c1cccc(/C=N/NC2=NS(=O)(=O)c3ccccc32)c1 | 0 | -3.8* | i | -0.048 | -1.3 | 0.01 | ? | 0.031 | 0.0073 | 0.02 | 0.0098
S=c1nc(-c2sccc2OCc2ccc(Cl)cc2Cl)[nH][nH]1 | -2 | 24* | i | 0.056 | 0.65 | 0.0071 | 0.087* | 0.029 | 0.023* | ? | 0.013*
COC(=O)c1sccc1NC(=S)N1CCN(c2cccc(C)c2C)CC1 | 0 | -0.003 | i | 0.43 | -1.2 | nt | nt | nt | nt | nt | nt
CCOC(=O)C1CCN(S(=O)(=O)c2cn(C)c(=O)n(C)c2=O)CC1 | 0 | 0.89 | i | nt | -1.1 | nt | nt | nt | nt | nt | nt
COCCNC(=O)c1cc(Br)ccc1Cl | 2 | -4.5* | i | 0.17 | 0.37 | 0.011 | 0.035* | 0.033 | 0.019* | 0.028 | ?
Cc1ccc(/C=C2\SC(N3CCCC3)=NC2=O)cc1 | -1 | -1.2 | i | 2.8 | 1.9 | nt | nt | nt | nt | nt | nt
CCCn1c(=S)[nH]c2ccccc2c1=O | 0 | 79* | i | 1.7 | 0.091 | ? | 0.12* | 0.091* | 0.085* | 0.1* | 0.088*
Cc1ccnc(NC(=S)NC(=O)c2ccco2)c1 | 1 | 7.5* | i | nt | 0.29 | 0.015* | 0.057* | 0.033 | 0.02* | 0.046* | 0.013*
SMILES | Redox H2O2 prof | KCC2 mod | Autophagy HCS | ROMK mod | Dynein transport | KCC2 sec1 | KCC2 bumet counter | KCC2 secondary2 | HEK293 Tl flux | KCC2 ouabain | HEK counter2
Cc1ccc(NS(=O)(=O)c2cc(NC(=O)c3ccc4c(c3)NC(=O)CS4)ccc2Cl)c(C)c1 | -1 | -1.1 | i | -0.65 | 1.6 | nt | nt | nt | nt | nt | nt
CC(=O)NS(=O)(=O)c1ccc(NC(=O)CSc2ccc(C)cc2)cc1 | -2 | 0.21 | i | 0.51 | -0.04 | nt | nt | nt | nt | nt | nt
O=C(CN(C(=O)c1ccccc1Cl)N1C(=O)C2C3C=CC(C3)C2C1=O)c1cccs1 (stereo unspecified) | 0 | -0.41 | i | nt | -0.78 | nt | nt | nt | nt | nt | nt
O=S(=O)(Nc1ccccc1N1CCCCC1)c1ccc(F)cc1F | -1 | 19* | i | -0.041 | 0.012 | 0.013* | 0.038* | 0.031 | 0.012* | 0.028 | 0.012*
Cc1ccc(NC(=O)c2ccccc2-c2ccc(C(F)(F)F)cc2)cc1S(=O)(=O)N1CCOCC1 | 1 | 3.8* | i | nt | -0.21 | 0.0055 | 0.0052 | 0.027 | 0.0074 | 0.018 | 0.011
CCOC(=O)C1CCCN(C(=O)CCCn2nc(C)n3c(cc4sccc43)c2=O)C1 (stereo unspecified) | -1 | -4.2* | i | nt | -1.3 | 0.009 | 0.0088* | 0.033 | 0.007 | 0.021 | 0.011
Cn1nnnc1SCC1=C(C(=O)O)N2C(=O)[C@@H](NC(=O)[C@H](O)c3ccccc3)[C@H]2SC1 | 0 | -0.78 | i | 0.3 | -0.11 | nt | nt | nt | nt | nt | nt
Cc1nc(C(=O)NNC(=O)c2ccccc2)c(C(F)(F)F)o1 | nt | 4.2* | nt | nt | 0.25 | 0.0058 | 0.0065* | ? | 0.0087* | 0.019 | 0.01
Cc1nc(SCC(=O)Nc2cc(C(N)=O)cc(C(N)=O)c2)c2c(C)c(C)sc2n1 | nt | 38* | nt | 1.2 | -0.0027 | ? | 0.042* | 0.04 | 0.052* | 0.045* | 0.022*
